Experiment [1] is described as follows: Antiproliferative activity against rat HSC-T6 cells assessed as reduction in cell viability. In kind it is functional, cell-based. A digest of the protocol: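 Immortalized rat hepatic stellate line HSC-T6. Viability was measured by a procedure from earlier work, and IC50 values were derived from it. Epigallocatechin-3-gallate was the positive control.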

Experiment [2] is described as follows: Induction of apoptosis in rat HSC-T6 cells assessed as viable cells at 1 uM after 48 hrs using annexin-V/PI double staining by flow cytometry (reference value: 99.2 %). The conditions noted are these: HSC-T6, 48 h, read-out: Activity. Type of experiment: functional.
Experiment [3] is described as follows: Induction of apoptosis in rat HSC-T6 cells assessed as early apoptotic cells at 1 uM after 48 hrs using annexin-V/PI double staining by flow cytometry (reference value: 0.150 %). Type of experiment: functional.
Experiment [4] can be described thus: Induction of apoptosis in rat HSC-T6 cells assessed as late apoptotic cells at 1 uM after 48 hrs using annexin-V/PI double staining by flow cytometry (reference value: 0.130 %). In kind it is functional.
Experiment [5] can be described thus: Induction of apoptosis in rat HSC-T6 cells assessed as necrotic cells at 1 uM after 48 hrs using annexin-V/PI double staining by flow cytometry (reference value: 0.550 %). Type of experiment: functional.
The nature of experiment [6]: Induction of apoptosis in rat HSC-T6 cells assessed as viable cells at 3 uM after 48 hrs using annexin-V/PI double staining by flow cytometry (reference value: 99.2 %). The conditions noted are these: HSC-T6, 48 h, read-out: Activity. Type of experiment: functional.
Experiment [7] in a line: Induction of apoptosis in rat HSC-T6 cells assessed as early apoptotic cells at 3 uM after 48 hrs using annexin-V/PI double staining by flow cytometry (reference value: 0.150 %). In kind it is functional.
Experiment [8] can be described thus: Induction of apoptosis in rat HSC-T6 cells assessed as late apoptotic cells at 3 uM after 48 hrs using annexin-V/PI double staining by flow cytometry (reference value: 0.130 %). In kind it is functional.
A short description of experiment [9]: Induction of apoptosis in rat HSC-T6 cells assessed as necrotic cells at 3 uM after 48 hrs using annexin-V/PI double staining by flow cytometry (reference value: 0.550 %). In kind it is functional.

For the compound `CC1Oc2cc(O)c3c(=O)c4ccc(O)c(O)c4oc3c2C1(C)C` (centres undefined), the IC50 in experiment [1] worked out at 13.1 µM. For `C[C@@H]1Oc2cc3oc4c5c(c(O)cc4c(=O)c3c(O)c2C1(C)C)OC(C)(C)C=C5`, the IC50 in [1] came out at 15.9 µM. On the same count and under the same terms, then `COc1c2c(c3c(=O)c4ccc(O)c(O)c4oc3c1CC=C(C)C)O[C@H](C)C2(C)C`, with 14.8 µM; and `CC1(C)C=Cc2c(cc(O)c3c(=O)c4c5c(ccc4oc23)OC(C)(C)C=C5)O1`, with > 30 µM; and `COc1cc2oc3cc(O)cc(O)c3c(=O)c2cc1OC`, with > 30 µM. The same measure, in the same setting: the result for `C=CC(C)(C)c1c(O)c(CC=C(C)C)c2oc3cc(O)c(O)cc3c(=O)c2c1O` [MACLURAXANTHONE B] reads 13.3 µM; that for `COc1c(CC=C(C)C)c(O)c2c(=O)c3cc(O)c(O)cc3oc2c1CC=C(C)C` [CUDRATRICUSXANTHONE K], > 30 µM.

As for `O=c1c2ccc(O)cc2oc2ccc(O)cc12`, the IC50 in experiment [1] is > 30 µM. As for `COc1c2c(c3c(=O)c4cc(O)c(O)cc4oc3c1CC=C(C)C)O[C@@H](C)C2(C)C`, the IC50 in experiment [1] worked out at 15.2 µM. `CC(C)=CCc1c(O)cc(O)c2c(=O)c3cccc(O)c3oc12`: in [1], the IC50 was > 30 µM. As to `C=CC(C)(C)c1c(OC)c(CC=C(C)C)c2oc3cc(O)c(O)cc3c(=O)c2c1O`, in experiment [1], the IC50 turned out to be 9.7 µM. In experiment [2], the viability at 1 µM came to 80.8%. Further, the Activity in [3] was found to be 11.5%; in experiment [4], 2.54%; in experiment [5], 5.19%; in experiment [7] it was 8.76%; in experiment [8] it was 5.81%; in experiment [9] it was 6.67%. In [6], the viability at 3 µM is 78.8%. For the compound `C=CC(C)(C)c1c(OC)cc(O)c2c(=O)c3ccc(O)c(O)c3oc12` [ISOCUDRANIAXANTHONE B], the IC50 in experiment [1] is 17.3 µM. With `CC1(C)C=Cc2cc(C(=O)c3cccc(O)c3)c(O)c(O)c2O1`, in [1], the IC50 turned out to be 7.1 µM.

For `O=C(O[C@@H]1Cc2c(O)cc(O)cc2O[C@@H]1c1cc(O)c(O)c(O)c1)c1cc(O)c(O)c(O)c1` [EPIGALOCATECHIN GALLATE], the half-inhibitory concentration (IC50) in experiment [1] was 29.8 µM. As for `CC(C)=CCc1c(O)c(O)cc2c(=O)c3c(O)c4c(cc3oc12)OC(C)C4(C)C` (centres undefined) [CUDRAXANTHONE M], the IC50 in experiment [1] turned out to be 10.4 µM. On the same count and under the same terms, then `CC(C)=CCc1c(O)cc(O)c2c(=O)c3c(CC=C(C)C)c(O)ccc3oc12` [GERONTOXANTHONE H], with > 30 µM.

For the origin of these results see ChEMBL document CHEMBL3352135, “Antiproliferative prenylated xanthones and benzophenones from the roots of Cudrania tricuspidata in HSC-T6 cells” (J Nat Prod, 2014).
